Shown are actives, neighbours in structure and some others; about 1.8% of the full set was active somewhere.
DDE Tn6 FP inh: inhibitors of Tn6 peptide binding to fibrin DD(E), primary screen, biochemical, fluorescence polarization, human fibrin, Tn6 probe | Fibrinogen beta chain (Homo sapiens), P02675 | Fibrin DD(E) TRITC-Tn6 fluorescence polarization displacement | inhibition, % at 8.3 µM | 370,000 compounds, 0.21% hits | AID 720509, 2013;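 active = inhibition above a per-campaign cutoff: mean of compounds within control limits plus 3 SD, cut at about 15% in these data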
Tn7 DDE FP: inhibitors of Tn7 peptide binding to fibrin DD(E), primary screen, biochemical, fluorescence polarization, human fibrin, Tn7 probe; Fibrinogen beta chain (Homo sapiens), P02675; FP displacement of FITC-Tn7 peptide from fibrin DD(E); 0% = median of compound wells per plate; inhibition, % at 8.3 µM; 370,000 compounds, 0.13% hits;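 active = inhibition above the mean of compounds falling within the control limits plus 3 SD of them, cut at about 14% in these data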
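assay system = human clot-derived fibrin DD(E) complex | quantity = Fibrin-DD(E) at 2 µM final | timing = 10 min preincubation, 3 h with tracer, room temperature | signal = fluorescence polarization | measure = percent inhibition | benchmarks = high control wells with 10 µM unlabelled Aha-Tn7 peptide (full inhibition) | replicates = singlicate testing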
HTRA1 inh: HTRA1 serine protease inhibitors, primary screen, biochemical, fluorescence polarization, HTS | Q92743 | recombinant HTRA1, FP-rhodamine activity-based probe | inhibition, % at 5.96 µM | 340,000 compounds, 0.5% hits | AID 504803, 2011; in the data active = inhibition above about 36%
Target sequence (Q92743 whole entry, looked up): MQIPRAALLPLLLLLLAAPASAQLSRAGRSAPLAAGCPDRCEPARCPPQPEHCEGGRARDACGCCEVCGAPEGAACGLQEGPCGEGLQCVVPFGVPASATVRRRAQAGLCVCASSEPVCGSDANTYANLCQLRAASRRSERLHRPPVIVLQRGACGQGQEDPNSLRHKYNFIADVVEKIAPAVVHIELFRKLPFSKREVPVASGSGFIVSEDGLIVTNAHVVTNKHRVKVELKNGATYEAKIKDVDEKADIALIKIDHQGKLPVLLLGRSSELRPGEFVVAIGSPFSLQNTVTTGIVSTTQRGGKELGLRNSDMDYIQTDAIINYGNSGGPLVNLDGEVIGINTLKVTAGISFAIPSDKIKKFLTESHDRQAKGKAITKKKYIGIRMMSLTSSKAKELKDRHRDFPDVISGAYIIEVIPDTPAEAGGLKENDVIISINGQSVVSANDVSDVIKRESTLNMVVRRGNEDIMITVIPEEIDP
TCR CD3 inh: inhibitors of human TCR-CD3 interaction, primary screen, biochemical, fluorescence, TAMRA-labeled TCR probe; 360,000 compounds, 0.37% hits; inhibition, % at 9.4 µM; T-cell receptor (TCR); AID 651800, 2012; in the data active = inhibition above about 19%;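 note: recombinant mutant TCR 2C K166C tagged with TAMRA read by polarization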
mABHD4 FP: ABHD4 inhibitors, primary screen, biochemical, fluorescence polarization, mouse; (Lyso)-N-acylphosphatidylethanolamine lipase (Mus musculus), Q8VD66; purified mABHD4, FP-Rh probe fluorescence polarization; inhibition, % at 8.92 µM; 370,000 compounds, 0.54% hits; AID 720543, 2013;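 active = inhibition exceeding the mean over every tested compound plus 3 SD, cut at about 30% in these data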
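Test system: mABHD4 protein | Buffer or medium: HEPES pH 7.0 buffer, 150 mM NaCl, 0.01% Pluronic F-127 | Probe or stimulus: FP-Rh fluorescent activity-based probe, added after compound pre-incubation | Timing: Pre-incubation 45 min, probe exposure 60 min, at 25 °C | Technique: Fluorescence polarization, excitation 525 nm, emission 598 nm, BODIPY TMR filters | Repeats: Single well per compound (singlicate)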
SIAE primary: human SIAE inhibitors, primary screen, biochemical, fluorescence polarization, FP-Rh probe, 1536-well HTS; inhibition, % at 9.66 µM; AID 1053197, 2014; Sialate O-acetylesterase (Homo sapiens), Q9HAT2; 370,000 compounds, 0.69% hits; SIAE FP-Rh probe binding;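 active = inhibition above a cutoff: mean of compounds within the control limits plus 3 SD of those, cut at about 17% in these data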
SIAE inh conf: human SIAE inhibitors, retest, confirmation, biochemical, fluorescence polarization, FP-Rh probe, triplicate. shares compounds with SIAE primary. AID 1117263, 2014. inhibition, % at 9.66 µM. 2,300 compounds, 13% hits. SIAE FP-Rh activity-based probe;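 active = mean inhibition of the replicates above the hit cutoff set in the primary screen, cut at about 17% in these data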;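 note: inhibitors lower polarization as more probe stays unbound to SIAE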
Large screens that a line does not name were inactive (follow-up assays come after a bar, where shown).

CC1CCN(C(=O)c2[nH]cnc2C(=O)N[C@@H](CCCCNC(=O)OC(C)(C)C)C(=O)OC(C)(C)C)CC1	SIAE primary 22 | SIAE inh conf inactive
COc1ccc(OC)c(/C=N/NC(=O)CCc2c(C)n[nH]c2C)c1	none
CN(C)c1ccc(C(CNC(=O)c2ccc(C#N)cc2)c2c[nH]c3ccccc23)cc1 (configuration not stated)	SIAE primary 23.8 | SIAE inh conf inactive
COC(=O)C1CN(C2CCCC2)CCS(=O)(=O)N1Cc1cn(Cc2ccc(F)cc2)nn1 (configuration not stated)	none (no result: HTRA1 inh, TCR CD3 inh)
Oc1ccc(Nc2nc(-c3ccccc3O)nc3ccccc23)cc1	SIAE primary 26 | SIAE inh conf inactive
O=C(N[C@@H](Cc1cccnc1)C(=O)N1CCC[C@H]1C(=O)NCCc1ccccc1Cl)c1ccccc1	none (no result: HTRA1 inh)
Cc1nn(-c2cccc(C(F)(F)F)c2)c(Cl)c1/C=N/Nc1cccc(C(=O)O)c1	SIAE primary 26 | SIAE inh conf inactive
NNC(=O)c1ccc(Cn2cccn2)o1	SIAE primary 21 | SIAE inh conf inactive
O=C(c1ccc(N2C(=O)CCC2=O)cc1)N1CCCSC1=Nc1ccccc1	SIAE primary 29 | SIAE inh conf inactive
Cc1ccc(F)c(NC(=S)Nc2cccc3ccccc23)c1	SIAE primary 18 | SIAE inh conf inactive
O=C(NC1CCCCN(Cc2ccc(OC(F)(F)F)cc2)C1=O)c1ccc(F)c(F)c1 (configuration not stated)	none (no result: HTRA1 inh, TCR CD3 inh)
Fc1ccc(-c2cc(-c3nnc4sc(-c5cccs5)nn34)[nH]n2)cc1	none (no result: HTRA1 inh, TCR CD3 inh)
Cc1nonc1C(=O)N/N=C/c1ccc(O)c(O)c1	none
Cc1cc(NS(=O)(=O)C2CCN(C(=O)Cc3ccc(Cl)c(Cl)c3)CC2)no1	none (no result: HTRA1 inh, TCR CD3 inh)
O=C(OCCN1CCN(C2CN(Cc3cn(Cc4ccccc4C(F)(F)F)nn3)S(=O)(=O)C2)CC1)c1cc2ccccc2o1 (configuration not stated)	none (no result: HTRA1 inh, TCR CD3 inh)
COC(=O)[C@]12C[C@H](CC(=O)NCC34CC5CC(CC(C5)C3)C4)C(=O)N(Cc3ccco3)C1=C[C@H](C1CCCC1)O[C@@H]2C	none (no result: HTRA1 inh, TCR CD3 inh)
O=C(CCNC(=O)c1ccco1)Nc1ccc(OC(F)F)c(Cl)c1	SIAE primary 41 | SIAE inh conf inactive
CCOC(=O)Cc1nc(N2CCN(C(=O)C3CCCO3)CC2)c2c(C)c(C(=O)OCC)sc2n1 (configuration not stated)	none (no result: HTRA1 inh, TCR CD3 inh)
Cc1ccccc1N=C1Nc2ccccc2N[C@]12C[C@H]1CCC(=O)N3CC[C@@H](C2)[C@@H]13	SIAE primary 18 | SIAE inh conf inactive
COC(=O)CSc1nc2ccc(N)cc2s1	SIAE primary 18 | SIAE inh conf inactive
COCCn1c(N)c(C#N)c2nc3ccccc3nc21	SIAE primary 19 | SIAE inh conf inactive
O=C(c1ccccc1Cl)N1CCC(Oc2cccnc2)CC1	none (no result: HTRA1 inh, TCR CD3 inh)
COc1ccc(NC(=O)NNC(=O)COc2ccc3ccccc3c2)cc1	SIAE primary 18 | SIAE inh conf inactive
CC(=O)N1CCN(c2ccc(NCc3ccccc3)cc2)CC1	SIAE primary 27.9 | SIAE inh conf inactive
CCCCCCCCN1C(=O)[C@@H](CC(=O)NCc2cccs2)C[C@@]2(C(=O)OC)C1=C[C@H](COCc1ccccc1)O[C@@H]2C	none (no result: HTRA1 inh, TCR CD3 inh)
CCOC(=O)[C@]12CCCC3=C1N(CCC3)C(=O)[C@@H](CC(=O)NCCC(C)C)C2	none (no result: HTRA1 inh, TCR CD3 inh)
CNC(=S)N/N=C/c1c(C(=O)OC)cnn1-c1ccc(Cl)cc1	none (no result: HTRA1 inh, TCR CD3 inh)
Cc1c(N=Cc2cccnc2)c(=O)n(-c2ccccc2)n1C	SIAE primary 21 | SIAE inh conf inactive
Cc1nn(-c2ccccc2)c(Cl)c1C(=O)NCC(=O)O	SIAE primary 19 | SIAE inh conf inactive
O=C(O)CCC(=O)Nc1nc(-c2ccccc2)cs1	SIAE primary 19 | SIAE inh conf inactive
CCOC(=O)c1cccc(NC(=O)CN(C)S(=O)(=O)c2cc(OC)ccc2OC)c1	none (no result: HTRA1 inh, TCR CD3 inh)
C=CCN(CC#CC1=CCCCC1)Cc1ccccc1	none (no result: HTRA1 inh, TCR CD3 inh)
COc1ccc(-c2cc(C(=O)N(C3CCCCC3)C3CCCCC3)no2)cc1	none (no result: HTRA1 inh, TCR CD3 inh)
COCCNC(=O)C[C@H]1CC[C@H]2[C@@H](COc3ccc(NC(=O)Nc4cccc(F)c4)cc3C(=O)N2C)O1	none (no result: HTRA1 inh, TCR CD3 inh)
O=C(NCC1CCCCC1)c1cc2ccccc2cc1O	none
Cc1ccc(-n2c(SCc3cc(=O)n4ccsc4n3)nnc2-c2cccnc2)c(C)c1	SIAE primary 17 | SIAE inh conf inactive
O=C(COC(=O)c1cc(Cl)ccc1O)NCCC1=CCCCC1	SIAE primary 17.4 | SIAE inh conf inactive
COC(=O)c1sc(N/N=C/c2ccc(C(C)C)cc2)nc1C	SIAE primary 23 | SIAE inh conf inactive
Oc1ccccc1N=Nc1nc(-c2ccccc2)c(-c2ccccc2)[nH]1	SIAE primary 17 | SIAE inh conf inactive
Cc1ccc(-c2nc(Nc3ccc(N4CCOCC4)cc3)c3ccccc3n2)cc1	SIAE primary 21 (no result: HTRA1 inh) | SIAE inh conf inactive
CCOc1ccc(S(=O)(=O)N(CC(=O)NCc2cccnc2)c2ccc(C)cc2)cc1	none
Fc1ccc(-c2csc(NC(=S)Nc3ccccc3)n2)cc1	SIAE primary 17 | SIAE inh conf inactive
O=C(NC1CCCCN(Cc2cccc(C(F)(F)F)c2)C1=O)c1ccc(Cl)c(Cl)c1 (configuration not stated)	none (no result: HTRA1 inh, TCR CD3 inh)
O=C(OCC#CCSc1nnc(-c2cccc(F)c2)o1)c1ccc(F)cc1	none (no result: HTRA1 inh, TCR CD3 inh)
c1cc2c3c(cccc3c1)NC1(CCCCC1)N2	SIAE primary 30.4 | SIAE inh conf inactive
Cc1ccc(S(=O)(=O)Nc2ccc3c(c2)nc(CCN2CCN(c4ccccn4)CC2)n3C)cc1	SIAE primary 18.5 | SIAE inh conf inactive
O=C(CC1C=CCC1)OCCN1CCN(C2CN(Cc3cn(Cc4ccccc4Cl)nn3)S(=O)(=O)C2)CC1 (configuration not stated)	none (no result: HTRA1 inh, TCR CD3 inh)
COC(=O)C1CN(Cc2cn(CCC3OCCO3)nn2)CCS(=O)(=O)N1Cc1ccc(OC)cc1 (configuration not stated)	none (no result: HTRA1 inh, TCR CD3 inh)
O=C(NN=C/C=C/c1ccco1)c1cc(-c2ccc(Cl)cc2)n[nH]1	none (no result: HTRA1 inh, TCR CD3 inh)
N#CCCN(C(=O)COC(=O)CNS(=O)(=O)c1ccc2ccccc2c1)c1ccccc1	SIAE primary 23 | SIAE inh conf inactive
CCC(C)NC(=O)Nc1ccc(Br)cc1 (configuration not stated)	none

High-throughput results deposited in PubChem BioAssay by The Scripps Research Institute Molecular Screening Center.
